# bovine MsrA act: activators of bovine methionine sulfoxide reductase A | AID 602163 | purified bovine MsrA, absorbance read-out | activation, % at 10.6 µM | 360,000 tested, 0.3% active; in the data active = activation above about 7.5%;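 also: 0% = vehicle and 100% = reference activator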
# ARFGAP1 inhibitor: rat ARFGAP1 inhibition; Q62848; Arfgap1-stimulated ARF1 GTP hydrolysis, GDP FP detection; inhibition, % at 16.5 µM; 360,000 tested, 0.26% active; AID 651572;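 active = inhibition above a per-plate limit, mean inhibition of low control wells plus 3 SD, cut at about 25% in these data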;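 also: 0% = DMSO wells with enzyme and 100% = wells lacking Arfgap1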
#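 Material – truncated rat Arfgap1 GAP domain · Buffer or medium – HEPES-based buffer, pH 7.5 · Reagent – human ARF1(Δ1-17)-GTP substrate · Dosing – 16.5 µM single point, 1.26% DMSO · Schedule – GTP hydrolysis reaction 2 h at 25 °C · Technique – GDP detection by fluorescence polarization · Benchmarks – No-Arfgap1 wells (100%) versus DMSO full-reaction wells (0%) · Repeats – single replicate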
# MsrA inh: inhibits bovine methionine sulfoxide reductase A; purified bovine MsrA, absorbance read-out; inhibition, % at 15.5 µM; 360,000 tested, 0.75% active;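 also: 0% = vehicle wells with enzyme and 100% = reference inhibitor wells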
# sPLA2-III inh: Inhibits HGIII-sPLA2 liposome hydrolysis, primary screen. QFRET BODIPY PC-A2 liposome hydrolysis, fluorescence. Q9NZ20. inhibition, % at 12.2 µM. AID 743126. 370,000 tested, 0.56% active;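 active = inhibition above mean plus 3 SD of compounds lying within the high and low control bounds, cut at about 19% in these data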;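 also: 0% = median of test compound wells and 100% = no enzyme DMSO wells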
# ASAP1 GAP inh: ASAP1 ArfGAP inhibition; Q9ULH1; ASAP1-stimulated ARF1 GTP hydrolysis, GDP FP detection; inhibition, % at 16.5 µM; 360,000 tested, 0.19% active; AID 624377; in the data active = inhibition above about 25%;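 also: 0% = vehicle with enzyme and substrate and 100% = no enzyme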
# Rev-erbA mod: modulates human Rev-erb alpha binding to DNA. P20393. Rev-erbα–FITC-DNA binding, fluorescence polarization, 90 min. activity, % at 10 µM. 370,000 tested, 0.79% active. AID 1259318;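 active = activity above about 14%, limit read from the data; passing the limit was not always enough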;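 also: 0% = DMSO wells with 35 nM protein and 100% = DMSO wells with 750 nM protein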
# Target sequence (P20393 whole entry, looked up): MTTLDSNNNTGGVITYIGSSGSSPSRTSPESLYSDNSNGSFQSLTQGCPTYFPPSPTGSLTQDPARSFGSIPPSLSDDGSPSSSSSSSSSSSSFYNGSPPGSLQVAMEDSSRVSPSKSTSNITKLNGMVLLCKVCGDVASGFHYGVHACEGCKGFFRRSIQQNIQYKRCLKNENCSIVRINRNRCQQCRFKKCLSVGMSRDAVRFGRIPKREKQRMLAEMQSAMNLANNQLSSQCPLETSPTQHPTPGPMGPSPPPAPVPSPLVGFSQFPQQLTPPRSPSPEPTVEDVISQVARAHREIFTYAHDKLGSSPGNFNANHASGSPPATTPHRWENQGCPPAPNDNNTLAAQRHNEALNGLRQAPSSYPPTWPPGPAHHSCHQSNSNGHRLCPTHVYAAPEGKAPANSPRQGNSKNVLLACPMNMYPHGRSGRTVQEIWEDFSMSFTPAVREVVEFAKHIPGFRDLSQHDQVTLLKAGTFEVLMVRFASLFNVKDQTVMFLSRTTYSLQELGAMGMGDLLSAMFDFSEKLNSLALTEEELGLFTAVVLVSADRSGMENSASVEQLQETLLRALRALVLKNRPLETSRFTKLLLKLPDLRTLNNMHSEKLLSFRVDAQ
# MsrA inh confirm: confirmation of bovine MsrA inhibitors; shares compounds with MsrA inh; inhibition, % at 15.5 µM; 2,300 tested, 41% active; AID 651822; purified bovine MsrA, absorbance read-out;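 also: coupled to thioredoxin reductase with NADPH and selenocystamine and DMSO as substrate; 0% = vehicle only and 100% = full effect of reference inhibitor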
# Active calls of the source: *; · = not tested or not shown. The list is not random: actives were taken first. Their share in the collection is about 2.7%. Rule as the data show it, unless noted: active = inhibition above about 4.5%; inactive = the rest.
SMILES,bovine MsrA act,ARFGAP1 inhibitor,MsrA inh,sPLA2-III inh,ASAP1 GAP inh,Rev-erbA mod,MsrA inh confirm
CCOC(=O)c1csc(NC(=O)C2CCCN(S(=O)(=O)c3ccccc3[N+](=O)[O-])C2)n1 (centres undefined),·,·,·,-11.2,·,-2.7,·
O=C(N/N=C/C(Cl)=C/c1ccccc1)c1cnccn1,-6.3,-1.0,9.6*,7.8,-2.4,4.1,4.2
O=C(c1ccccc1)N1CC[C@H]2[C@H](CCCN2Cc2ccccc2)C1,·,·,·,1.0,·,-1.9,·
O=C(O)c1ccc(/C=N/Nc2ccc(C(F)(F)F)cn2)cc1,-8.5,-1.9,7.0*,0.7,-16.7,-5.8,6.3*
CCCCN1CN2Cc3cc(OC)ccc3C2CS1(=O)=O (centres undefined),·,·,·,7.2,·,0.2,·
CC(C)Oc1nc(-c2ccc(Cl)cc2)nc2ccccc12,-4.5,9.2,0.4,0.0,4.5,-3.0,·
Cc1cc(C(=O)N/N=C/c2sc(N3CCOCC3)nc2-c2ccccc2)c(C)o1,-1.5,-8.4,17.4*,-1.8,-9.5,-0.6,6.7*
O=S1(=O)N=C(N2CCCc3ccccc32)c2ccccc21,-2.1,4.0,10.1*,5.3,11.1,3.4,3.3
O=C(N/N=C/c1ccccc1)c1cccc2ccccc12,-6.2,7.1,0.9,-5.4,-19.8,3.4,·
CC(=O)N[C@@H]1C[C@@H]2O[C@H](CO)CC[C@@H]2O[C@@H]1CCc1ccc(C#CC2(O)CCCC2)cc1,·,·,·,2.8,·,-0.8,·
COC(=O)C(NC(=O)c1ccccc1)=C1C=C(C)OC(C)=C1,-0.2,1.0,5.3*,3.6,-2.9,-0.5,3.9
O=C(Nc1ccc(NC(=S)NC(=O)c2cccs2)cc1)c1ccccc1,-3.7,8.7,0.9,14.7,5.3,-0.6,·
N#Cc1c(-c2ccc(Cl)cc2)nc2n(c1=O)CCCS2,-3.8,3.3,2.1,-1.1,5.9,3.3,·
COc1cc(C)ccc1Oc1nc(-c2ccccc2O)nc2ccccc12,-2.9,-13.7,1.6,6.8,-0.4,1.4,·
CC[C@H](C)[C@H](N)C(=O)O,·,·,·,·,·,-3.4,·
COC(=O)c1cc(-c2cccc3c2sc2ccccc23)c(=O)n2c1CCC2,·,·,·,12.2,·,3.8,·
Cc1[nH]n(-c2ccccc2)c(=O)c1C=Nc1ccc(S(=O)(=O)Nc2nccs2)cc1,-2.6,1.7,5.7*,-1.5,-3.3,1.1,3.2
COc1ccc([C@H]2OC(=O)C[C@H]2C(=O)N2CCN(c3ccccc3C(F)(F)F)CC2)cc1OC,·,·,·,-8.4,·,2.7,·
N#Cc1c2ccccc2nc2ccccc12,-3.3,6.1,7.0*,11.1,15.3,-3.7,5.0*
CC(=O)Nc1ccc(N=C(C2=C(O)c3ccccc3C2=O)c2ccccc2)cc1,-7.1,0.5,4.7*,1.4,2.2,-1.9,3.8
CC(C)C[C@H]1CN(CCCC[C@H]2CNC(=O)C(=O)N2CCc2ccccc2)C(=O)C(=O)N1CC1CCCCC1,-2.1,2.6,-0.4,-1.9,0.3,-3.2,·
CCOc1cc(/C=C2/C(=O)ON=C2C)cc(Br)c1O,-11.5,-5.8,5.0*,4.1,-10.3,-3.5,2.7
O=c1cnn(-c2ccccc2)c(-c2ccccc2)c1,-4.5,-6.5,12.5*,4.7,-2.6,-0.8,9.5*
C(=N\N=C\c1cccs1)/c1cccs1,-0.7,6.7,5.1*,3.5,-2.1,4.7,4.7*
Cc1cccc(C)c1-n1cccc1/C=C1/C(=N)N2C(=NC1=O)SN=C2S(C)(=O)=O,-8.0,-14.6,7.4*,-58.3,-5.8,-0.5,5.8*
SMILES,bovine MsrA act,ARFGAP1 inhibitor,MsrA inh,sPLA2-III inh,ASAP1 GAP inh,Rev-erbA mod,MsrA inh confirm
CCN(CC)C(=O)CC[C@@H]1CC[C@]2(CCCN(C(=O)c3ccno3)C2)O1,·,·,·,8.2,·,-1.3,·
COCCn1c(SCC(=O)c2c(N)n(C3CC3)c(=O)[nH]c2=O)nnc1-c1ccc(Cl)cc1,-3.7,-4.2,6.0*,7.1,-11.8,4.0,-0.3
CC1CCN(c2nc3nonc3nc2N2CCC(C)CC2)CC1,-0.9,4.7,-1.0,4.7,3.1,-2.0,·
CSc1ccc(/C=N/n2nnnc2N)cc1,-5.5,-4.3,5.3*,-2.7,-8.3,-1.1,5.2*
O=C(c1ccc(N2CCC3(CC2)OCCO3)c([N+](=O)[O-])c1)N1CCOCC1,-2.8,7.1,0.0,-4.4,0.5,11.6,·
CC(C)(S)C(=O)N[C@@H](CS)C(=O)O,·,·,·,·,·,8.4,·
CC(C)=CCC[C@@]1(C(=O)O)[C@@H]2C/C=C(\C)CC/C=C(\C)CC[C@H]1[C@]1(CC2)CO1,·,·,·,-6.3,·,-1.4,·
O=C1OC(c2ccccc2)=N/C1=C\C=C\c1ccco1,-7.4,-6.9,4.9*,-6.8,-0.1,4.6,2.0
O=Cc1cn(-c2ccccc2)nc1-c1cccnc1,-7.9,8.5,10.9*,8.5,-6.9,-5.0,4.1
COc1cc(C(=O)N/N=C/c2sc(N3CCOCC3)nc2-c2ccccc2)cc(OC)c1OC,-5.4,3.9,6.6*,-0.9,6.5,5.7,3.3
CC1=NN(c2ccccc2)C(=O)C1=Cc1ccccc1,-2.1,-11.5,2.5,3.2,-2.3,-4.8,·
C(=N\N1CCOCC1)/c1cn(-c2ccccc2)nc1-c1ccccc1,-4.2,11.6,7.0*,4.2,-11.9,-1.3,-0.2
BrC(/C=N/Nc1nc(N2CCOCC2)nc(N2CCOCC2)n1)=C/c1ccccc1,-2.2,11.5,5.5*,-2.8,10.1,-5.0,4.2
S=C(CN1CCCC1=S)N1CCOCC1,-1.2,-5.8,-0.5,-0.2,-5.0,0.2,·
Cc1ccsc1S(=O)(=O)n1c(CN2CCOCC2)nc2ccccc21,·,·,·,0.2,·,-4.6,·
CCOc1cc(S(=O)(=O)N(CC)CC)c(OCC)cc1-n1cnnn1,-8.1,-1.4,25.2*,1.8,18.2,-3.4,22.5*
Cc1ccsc1/C=N/NC(=O)c1ccc(Cn2cc(Br)cn2)o1,-2.2,2.4,4.7*,3.3,-10.7,-0.5,3.9
O=C(O)c1ccc(N(c2ccccc2)c2ccccc2)cc1,-5.0,-7.2,5.1*,-1.9,8.2,-2.8,1.9
CC(/C=C/c1ccccc1)=N\NC(N)=S,-5.4,0.7,6.0*,16.7,-2.0,1.1,3.6
CCc1ccc(CCNC(=O)OC2CC3CC2[C@H]2CCCCN2C3)cc1 (some centres undefined),·,·,·,10.5,·,-7.3,·
